A selection: hits, their analogues and other compounds. The true share with any hit is near 9.6%.
bCat nuc transl = alters nuclear translocation of beta-catenin in HeLa cells; 190,000 tested, 0.3% active; nuclear translocation activity, % at 5 µM; immunofluorescence imaging;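 active means nuclear translocation activity above 50% at 5 µM, with a well cell count of 50 or more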;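 further: per-cell ratio of nuclear to cytoplasmic median beta-catenin stain intensity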
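Read-out: Nuclear/cytoplasmic beta-catenin signal ratio, % activation | Assay system: Human HeLa cell line | Times: 24 h compound exposure at 37°C, 5% CO2 | Signal: Fluorescence imaging of beta-catenin antibody stain plus DAPI | Dosing: 5 µM primary, 0.02–20 µM confirmation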
APP 5UTR inh = APP translation inhibition; inhibition, % at 2 µM; AID 1285; SH-SY5Y APP 5'UTR-luciferase reporter, luminescence; 190,000 tested, 0.82% active;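 active means inhibition above a set limit, derived from the sample mean plus 3 SD, cut at about 45% in these data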
MT stabilize HCS = stabilizes microtubules in HeLa cells. HeLa tubulin immunostaining HCS, 24 h; share of cells brighter than vehicle mean+2SD. % tubulin-high responders, % at 10 µM. 200,000 tested, 0.83% active;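 active means plate Z-score above 3 for both tubulin-high and condensed-nucleus cell shares, with cell loss under 80%, at 10 µM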;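 further: anti alpha tubulin signal scored within the nucleus-defined area of each cell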
Ba/F3 V617F tox = reduce viability of Ba/F3 cells dependent on JAK2V617F; Ba/F3 EpoR-JAK2V617F viability, ATP luminescence; inhibition, % at 5.6 µM; 220,000 tested, 1.1% active; AID 1446;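 active means inhibition above the campaign mean plus 3 SD over all tested compounds, cut at about 24% in these data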;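 further: cytokine-independent growth of Ba/F3 cells driven by EpoR plus mutant JAK2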
L major viab = inhibitors of Leishmania major promastigote growth | inhibition, % at 10 µM | 200,000 tested, 9% active | Leishmania major promastigotes, resazurin fluorescence viability; in the data active means inhibition above about 50%;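 further: promastigotes grown with compound for 44 hours at 28 °C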
BaF3 tox = parental Ba/F3 viability inhibition as JAK2V617F counter-screen; AID 1486; inhibition, % at 5.6 µM; 220,000 tested, 1.1% active; CellTiter-Glo ATP luminescence;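 active means inhibition above a per-campaign cutoff, the mean inhibition of all tested compounds plus 3 SD, cut at about 27% in these data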
Of the large screens only hits and unclear results are named; the others gave an inactive call.

C=CCc1cccc2cc(C(=O)Nc3ccc(S(=O)(=O)Nc4nnc(CC)s4)cc3)c(=O)oc12	none
O=C(c1ccco1)N1CCn2cccc2C1c1ccccc1 (centres undefined)	none
COc1ccc(N2C(=O)CCC(C(=O)Nc3cccc(C)n3)C2c2ccc(OC)c(OC)c2)cc1 (centres undefined)	none (no result: bCat nuc transl)
Cc1ccc(-c2onc3ccc(C4(C)OCCO4)cc23)cc1	none (no result: APP 5UTR inh)
c1ccc(CN2CCC(Nc3nc(-c4cccs4)nc4ccccc34)CC2)cc1	L major viab 100
CCOc1ccc(N(CC(=O)NN=C2CCCC2)S(C)(=O)=O)cc1	none
Cc1ccc(NP(=O)(c2ccc(N(C)C)cc2NC(=O)c2cccs2)N2CCOCC2)cc1Cl (centres undefined)	L major viab 58
CN(C)c1ccc(/C=c2/sc3n(c2=O)NC2(c4ccccc4)N(C)C(=O)N(C)C2(c2ccccc2)N=3)cc1 (centres undefined)	none
Cc1cc(C(=O)NNC(=S)NC(=O)/C=C/c2ccccc2Cl)n[nH]1	L major viab 78 (no result: bCat nuc transl)
CCOC(=O)c1ccc2c(c1)n(CC)c(/C=C/N(C)c1ccccc1)[n+]2CC	Ba/F3 V617F tox 73, L major viab 100, BaF3 tox 66
Cc1cccc(C(=O)O/N=C/c2c(N3CCOCC3)n(C)c3ccccc23)c1	L major viab 99
CCOC(=O)C(=O)C1=C(N2CCOCC2)/C(=C\c2ccc(F)cc2)CC1	L major viab 71.5 (no result: bCat nuc transl)
CCC(=O)NC(c1ccc(OC)c(OC)c1)c1cc(Cl)c2cccnc2c1O (centres undefined)	APP 5UTR inh 62, Ba/F3 V617F tox 81, L major viab 90, BaF3 tox 39
C/C(=N\NC(=O)CNc1cccc(C)c1)c1ccc(Br)s1	L major viab 57
Cc1noc(C)c1CSc1nc2ccccc2c(=O)n1-c1ccc(F)cc1F	none
CC(C)Cn1c(/C=C/c2ccccc2)nc2ccccc21	none
COc1cc(C(=O)c2cocc2C(=O)c2ccc3c(c2)OCO3)cc(OC)c1OC	Ba/F3 V617F tox 71, BaF3 tox 78 (no result: APP 5UTR inh, MT stabilize HCS, L major viab)
CN(C)CCCNC(=O)c1cc2sc3ccccc3c2s1	L major viab 92
O=C(CCC(=O)OCC(=O)c1cccc([N+](=O)[O-])c1)Nc1ccccc1Cl	none
CCNS(=O)(=O)c1ccc(CCC(=O)NCCC2=CCCCC2)cc1	none
COc1ccc(CCN2C(=NC(C)=O)SC3CS(=O)(=O)CC32)cc1OC (centres undefined)	none (no result: APP 5UTR inh, MT stabilize HCS, L major viab)
O=C(Nc1ccccc1N1CCCCC1)c1ccc(Cl)c([N+](=O)[O-])c1	none
O=S(=O)(Nc1cc(Sc2ncn[nH]2)c(O)c2ccccc12)c1ccccc1	APP 5UTR inh 75.8, Ba/F3 V617F tox 95.1, L major viab 99.1, BaF3 tox 99.4
c1ccc(Nc2nc3ccccc3n3nnnc23)cc1	none
CCCCSCCCNC(=O)Nc1ccc(CC)cc1	none
CC1CN(CCOc2ccc([N+](=O)[O-])cc2)CC(C)O1 (centres undefined)	L major viab 85
Cc1[nH]c2ccc(F)cc2c1CCN(Cc1cccnc1)C(=S)Nc1ccccc1	L major viab 100
CN1CCN(CCC(=O)Nc2ccc(C3CCCC3)cc2)CC1	none
CCCCn1c(N)c(S(=O)(=O)c2ccc(C)cc2)c2nc3ccccc3nc21	L major viab 56
Cc1cc(NC(=O)CSc2nc(C3CC3)nc3sc(C)c(C)c23)no1	bCat nuc transl 266.6, MT stabilize HCS 33.5
O=C1NC(=S)N/C1=C\c1ccc(Oc2ccc(C(F)(F)F)cc2[N+](=O)[O-])c(Cl)c1	none (no result: APP 5UTR inh, MT stabilize HCS, L major viab)
C=C(C(=O)c1ccccc1)C(CC(=O)c1ccccc1)c1ccccc1 (centres undefined)	L major viab 82
CCCCn1c(=O)[nH]c(=O)c2c1nc(-c1cc3c(cc1Br)OCO3)n2C	none
CCCCCCCc1c(O)nc(SCC(=O)O)[nH]c1=O	none (no result: APP 5UTR inh, MT stabilize HCS, L major viab)
Cc1conc1NC(c1cccs1)c1ccc2cccnc2c1O (centres undefined)	Ba/F3 V617F tox 97, L major viab 99, BaF3 tox 83
COc1ccc(OC)c(C(c2nnnn2C2CCCC2)N2CCN(c3ccccc3)CC2)c1 (centres undefined)	L major viab 96.8
CCCCN(CCCC)C(=S)N/N=C/c1c(C)[nH]n(-c2ccccc2)c1=O	L major viab 96
CC1=NN(c2ccccc2)C(=O)/C1=C/C=C/C=C/N(C)C	none (no result: bCat nuc transl)
NNC(=O)c1cc2sccc2s1	Ba/F3 V617F tox 80, BaF3 tox 78 (no result: APP 5UTR inh, MT stabilize HCS, L major viab)
COc1cc(C(C)=O)ccc1Oc1ncnc2c1cnn2-c1cccc(Cl)c1	L major viab 52 (no result: bCat nuc transl)
COc1ccc(C(=O)N2c3ccc(F)cc3CCC2C)cc1OC (centres undefined)	none
Cc1ccc(S(=O)(=O)N(Cc2ccccc2)c2ccccc2C(=O)NCc2cccnc2)cc1	L major viab 64.3
CC(C)CCN1C(=O)c2ccccc2C1C(=O)NCc1cccnc1 (centres undefined)	none (no result: bCat nuc transl)
Cc1ccc(-n2c(-c3ccccc3)c[n+]3c2CCc2ccccc2-3)c(C)c1	Ba/F3 V617F tox 100.3, L major viab 100.5, BaF3 tox 81.2
N/C(=N\OC(=O)c1cnn(-c2ccccc2)c1C(F)(F)F)c1ccc(C(F)(F)F)cc1	none (no result: APP 5UTR inh, MT stabilize HCS, L major viab)
COC(=O)c1ccc(N=Cc2c(C(F)(F)F)[nH]n(C)c2=O)cc1	none
Nc1cccc(NC(=O)c2cccs2)c1	none (no result: bCat nuc transl)
COc1cc(CN2CCN(CCc3ccccc3)C(CCO)C2)cc(OC)c1 (centres undefined)	L major viab 63.9
NC(=S)NNC(=O)c1cccc(Br)c1	none
Cc1ccc(C(=O)Oc2ccc([N+](=O)[O-])cc2)cc1S(=O)(=O)N1CCCCCC1	none
Cc1ccc(C(=O)N/C(=C\c2ccccc2)C(=O)NCCCn2ccnc2)cc1	none
O=C(COC(=O)CC1CC2CCC1C2)Nc1cc([N+](=O)[O-])ccc1F (centres undefined)	none
CCc1ccc(CN(C)C(=O)CCc2nnc(CCc3ccccc3OC)o2)nc1	none
CCOC(=O)N1CCN(S(=O)(=O)c2ccc(C(=O)Nc3nnc(C)o3)cc2)CC1	none
Cc1ccc(N2CC(O)=C(c3nc4ccccc4c(=O)[nH]3)C2=N)cc1C	none
CCOC(=O)c1c(NC(=O)C2=C(C)NC(=S)NC2c2ccc(F)cc2F)sc(C)c1C (centres undefined)	none
CCOC(=O)C1=C(C)NC(C)=C(C(=O)OCC)C1c1cc(N)ccc1OC(F)F	L major viab 55
CCCOc1ccccc1C1C(C(=O)OC)=CN(C(C)C)C=C1C(=O)OC	L major viab 100
O=C(COc1ncnc2scc(-c3ccccc3)c12)NCCN1C(=O)CSC1=O	none
CCC(CC)C(=O)N1c2ccc(F)cc2CCC1C (centres undefined)	none
S=C(NC1CCCCC1)NC1CC2C=CC1C2 (centres undefined)	none (no result: APP 5UTR inh, MT stabilize HCS, L major viab)
CCOC(=O)C(NC(=O)NCc1cccc(C(F)(F)F)c1)(OCC)C(F)(F)F (centres undefined)	none
O=C(Nc1cccc(N2CCCC2)c1)c1cccs1	L major viab 85.9
Cn1cccc1Cc1nnc(SCC(=O)Nc2cccc(Cl)c2)n1-c1ccc(F)cc1	L major viab 62
S=c1nc[nH]c2c1ncn2C1CCCO1 (centres undefined)	Ba/F3 V617F tox 63, BaF3 tox 44 (no result: APP 5UTR inh, MT stabilize HCS, L major viab)
CCN(CC)c1ccc(NC(=O)c2ccccc2)cc1S(=O)(=O)Nc1ccccc1OC	L major viab 100

Source: PubChem BioAssay
